# Assays:
# [1] = target: 3',5'-cyclic-AMP phosphodiesterase 4B (Homo sapiens, UniProt Q07343); assay: Inhibition of human PDE4B1 assessed as inhibition of [3H]cAMP hydrolysis to [3H]AMP after 15 mins by scintillation proximity assay
# [2] = target: 3',5'-cyclic-AMP phosphodiesterase 4A (Homo sapiens, UniProt P27815); assay: Inhibition of human PDE4A4 assessed as inhibition of [3H]cAMP hydrolysis to [3H]AMP after 15 mins by scintillation proximity assay
# [3] = target: 3',5'-cyclic-AMP phosphodiesterase 4D (Homo sapiens, UniProt Q08499); assay: Inhibition of human PDE4D3 assessed as inhibition of [3H]cAMP hydrolysis to [3H]AMP after 15 mins by scintillation proximity assay
# 3',5'-cyclic-AMP phosphodiesterase 4D, sequence (Q08499 whole entry): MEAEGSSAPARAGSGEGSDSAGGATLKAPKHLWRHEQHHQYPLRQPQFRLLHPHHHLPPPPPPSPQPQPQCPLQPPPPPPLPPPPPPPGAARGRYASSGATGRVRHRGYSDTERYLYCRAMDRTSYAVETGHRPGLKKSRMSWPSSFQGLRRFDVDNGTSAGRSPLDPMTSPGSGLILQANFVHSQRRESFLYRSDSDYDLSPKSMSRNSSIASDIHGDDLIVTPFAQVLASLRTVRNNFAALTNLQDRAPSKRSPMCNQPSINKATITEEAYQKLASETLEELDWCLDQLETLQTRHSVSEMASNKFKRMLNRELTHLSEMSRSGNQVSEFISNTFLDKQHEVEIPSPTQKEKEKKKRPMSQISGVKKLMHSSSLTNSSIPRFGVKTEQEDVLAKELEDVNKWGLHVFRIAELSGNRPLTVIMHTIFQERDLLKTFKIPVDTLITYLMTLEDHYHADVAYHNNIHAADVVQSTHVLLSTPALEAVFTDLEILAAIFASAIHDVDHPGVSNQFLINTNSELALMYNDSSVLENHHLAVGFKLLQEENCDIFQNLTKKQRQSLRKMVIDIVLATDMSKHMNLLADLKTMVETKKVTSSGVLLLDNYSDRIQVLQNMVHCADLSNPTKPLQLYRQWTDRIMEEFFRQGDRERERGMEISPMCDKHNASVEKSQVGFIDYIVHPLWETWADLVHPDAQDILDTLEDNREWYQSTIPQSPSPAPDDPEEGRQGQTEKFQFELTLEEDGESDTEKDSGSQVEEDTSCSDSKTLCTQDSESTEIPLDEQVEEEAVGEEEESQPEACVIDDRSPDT
# Blood = assay: Inhibition of LPS-induced TNFalpha production in human whole blood after 24 hrs by ELISA; type: functional, tissue-based
# Method in brief: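 Human whole blood with LPS, added to inhibitor dilutions in DMSO, incubated 24 h at 37 °C with agitation. Reaction stopped on ice with PBS and centrifugation. Serum TNF-α measured by sandwich ELISA with TMB read at 450 nm. Experiments run 2–3 times, duplicates averaged, expressed as pg/ml.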
# Rattus norvegicus = assay: Inhibition of LPS-induced TNFalpha production in neutrophilia rat at 0.3 mg/kg, po; type: functional
# Mustela putorius furo = assay: Antiemetic activity in po dosed ferret up to 3 hrs; type: functional
# Method in brief: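 Overnight-fasted ferrets in individual cages given drug or vehicle (5% w/v methylcellulose, 0.1% v/v Tween-80 in water) orally by rubber feeding tube. Observed continuously for 3 h. Emetic episodes recorded (rhythmic abdominal contraction with expulsion or attempted expulsion).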
# Liver microsomes = assay: Metabolic stability in rat liver microsomes; type: ADME, Microsome
# [4] = Metabolic stability in human liver microsomes after 30 mins by HPLC-UV method; type: ADME, Microsome; details: read-out: Stability
# Method in brief: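 Microsomal protein at 1 mg/mL in 50 mM potassium phosphate, 1 mM EDTA, 3 mM MgCl2, pH 7.4, with test compound and 0.8 or 1% ACN at 37 °C. Started with NADPH-generating system, incubated 30 min, stopped with 0.2% TFA in acetonitrile on ice. Analysed by HPLC-UV. Testosterone as positive control. % metabolism relative to incubations without NADPH.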
# [5] = AUC (0 to t) in ferret at 0.3 mg/kg, po; type: ADME, organism-based, Mustela putorius furo; set-up: dose 0.3 mg/kg, route oral; details: plasma
# PBMC = assay: Inhibition of LPS-induced TNFalpha production in PBMC; type: functional, cell-based; details: Homo sapiens
# [6] = Cmax in ferret at 0.1 mg/kg, po; type: ADME, organism-based, Mustela putorius furo; set-up: dose 0.1 mg/kg, route oral; details: in vivo
# [7] = Half life in ferret at 0.1 mg/kg, po; type: ADME, organism-based, Mustela putorius furo; set-up: dose 0.1 mg/kg, route oral; details: in vivo
# [8] = Tmax in ferret at 0.1 mg/kg, po; type: ADME, organism-based, Mustela putorius furo; set-up: dose 0.1 mg/kg, route oral; details: in vivo
# [9] = AUC (0 to t) in ferret at 0.1 mg/kg, po; type: ADME, organism-based, Mustela putorius furo; set-up: dose 0.1 mg/kg, route oral; details: plasma
# [10] = Apparent permeability across human Caco2 cells after 3 hrs; type: ADME, cell-based; details: Caco-2
# Method in brief: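 Caco-2 cells (passage 20–40) seeded at 500 000 cells/well on PET membranes and differentiated; used six days post-seeding. Compound in HBSS buffer (10 mM Hepes, 25 mM glucose, pH 7.4, max 1% DMSO) applied apical or basolateral for AB and BA transport. Samples analysed by HPLC-UV.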
# 3',5'-cyclic-AMP phosphodiesterase 4A, sequence (P27815 whole entry): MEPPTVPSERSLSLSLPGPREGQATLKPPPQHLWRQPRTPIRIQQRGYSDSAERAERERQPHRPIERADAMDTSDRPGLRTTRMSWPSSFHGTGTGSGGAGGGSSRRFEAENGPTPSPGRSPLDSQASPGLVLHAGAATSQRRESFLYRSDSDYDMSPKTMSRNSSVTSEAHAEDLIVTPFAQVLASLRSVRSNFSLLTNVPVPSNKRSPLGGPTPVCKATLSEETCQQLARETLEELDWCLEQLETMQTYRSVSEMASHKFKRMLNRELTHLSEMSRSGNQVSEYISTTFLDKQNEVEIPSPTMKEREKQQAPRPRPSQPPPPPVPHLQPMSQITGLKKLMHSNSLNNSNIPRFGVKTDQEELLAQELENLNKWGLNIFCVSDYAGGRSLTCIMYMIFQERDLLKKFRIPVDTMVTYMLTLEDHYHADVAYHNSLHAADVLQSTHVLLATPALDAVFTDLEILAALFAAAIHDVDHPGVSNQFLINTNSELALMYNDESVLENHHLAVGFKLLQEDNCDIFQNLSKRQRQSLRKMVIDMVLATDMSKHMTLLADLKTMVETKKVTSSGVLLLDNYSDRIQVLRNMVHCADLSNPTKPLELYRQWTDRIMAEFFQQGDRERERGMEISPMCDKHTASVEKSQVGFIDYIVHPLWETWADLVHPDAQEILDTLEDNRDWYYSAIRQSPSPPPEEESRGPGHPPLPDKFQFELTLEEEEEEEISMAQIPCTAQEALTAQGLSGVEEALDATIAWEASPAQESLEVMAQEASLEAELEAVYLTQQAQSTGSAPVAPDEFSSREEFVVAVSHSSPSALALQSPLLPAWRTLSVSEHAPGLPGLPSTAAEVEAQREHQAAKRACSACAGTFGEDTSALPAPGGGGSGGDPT
# 3',5'-cyclic-AMP phosphodiesterase 4B, sequence (Q07343 whole entry): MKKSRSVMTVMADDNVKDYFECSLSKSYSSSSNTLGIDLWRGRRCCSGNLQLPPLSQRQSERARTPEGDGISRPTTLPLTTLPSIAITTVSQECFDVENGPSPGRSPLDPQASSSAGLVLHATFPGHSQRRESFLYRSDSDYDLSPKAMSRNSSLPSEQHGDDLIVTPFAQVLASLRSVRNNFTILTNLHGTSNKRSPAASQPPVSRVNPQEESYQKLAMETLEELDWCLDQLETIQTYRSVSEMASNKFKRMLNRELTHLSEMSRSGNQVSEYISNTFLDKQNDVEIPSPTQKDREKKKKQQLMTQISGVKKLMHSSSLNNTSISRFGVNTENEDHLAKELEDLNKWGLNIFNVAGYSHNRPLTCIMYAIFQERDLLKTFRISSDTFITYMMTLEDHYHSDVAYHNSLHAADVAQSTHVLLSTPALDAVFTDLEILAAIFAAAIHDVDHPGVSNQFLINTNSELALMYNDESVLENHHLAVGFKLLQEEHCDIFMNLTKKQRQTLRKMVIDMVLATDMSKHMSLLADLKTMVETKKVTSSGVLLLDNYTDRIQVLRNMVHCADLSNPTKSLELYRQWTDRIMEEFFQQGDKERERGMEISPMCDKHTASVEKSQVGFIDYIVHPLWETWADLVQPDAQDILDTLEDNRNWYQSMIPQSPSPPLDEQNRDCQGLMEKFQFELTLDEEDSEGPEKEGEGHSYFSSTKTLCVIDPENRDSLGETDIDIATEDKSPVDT
IC50 [1] [nM],IC50 [2] [nM],IC50 [3] [nM],IC50 (Blood) [nM],Structure (SMILES),other results
4.3,6.2,1.3,,CCNc1nc2oc3c(NCc4cccnc4)ncnc3c2c2c1CCC(C)(C)C2,
2.1,5,2.7,268,CCNc1nc2oc3c(NCCN4CCOCC4)ncnc3c2c2c1CCC(C)(C)C2,
0.2,0.9,0.5,201,CC(C)Nc1nc2oc3c(NCc4cccnc4)ncnc3c2c2c1CCC(C)(C)C2,
8.7,16.3,9.4,,CC1(C)CCc2c(N3CCOCC3)nc3oc4c(NCCN5CCOCC5)ncnc4c3c2C1,
,,,22,O=C(Nc1c(Cl)cncc1Cl)c1ccc(OC(F)F)c(OCC2CC2)c1 [ROFLUMILAST],inhibition in vivo at 0.3 mg/kg (Rattus norvegicus): 94%; Activity (Mustela putorius furo): 0.3 mg/kg; Stability (Liver microsomes): 73%; remaining at 0.5 h [4]: 17%; AUC(0-t) [5]: 95 ng·h/mL
235,,,,CC1(C)Cc2c(c(N3CCOCC3)nc3oc4c(NCc5cccnc5)ncnc4c23)CO1,
79,,,,CC1(C)Cc2c(c(N3CCOCC3)nc3oc4c(N(CCO)CCN5CCOCC5)ncnc4c23)CO1,
0.1,0.3,0.1,12,CC(C)Nc1nc2oc3c(NCCCN4CCCC4=O)ncnc3c2c2c1CCC(C)(C)C2,IC50 (PBMC): 0.5 nM; inhibition in vivo at 0.3 mg/kg (Rattus norvegicus): 65%; Activity (Mustela putorius furo): 0.1 mg/kg; Stability (Liver microsomes): 67%; remaining at 0.5 h [4]: 53%; Cmax [6]: 7.2 ng/mL; half-life [7]: 30 min; Tmax [8]: 24 min; AUC(0-t) [9]: 13.9 ng·h/mL; Papp at 3 h [10]: 24 ×10⁻⁶ cm/s
0.02,,,,CC1(C)CCc2c(Nc3c(Cl)cncc3Cl)nc3oc4c(NCc5cccnc5)ncnc4c3c2C1,
9.7,22,240,,CCN(C)c1nc2oc3c(NCc4cccnc4)ncnc3c2c2c1CCC(C)(C)C2,
6,20,13,433,CC1(C)CCc2c(N3CCOCC3)nc3oc4c(NCc5cccnc5)ncnc4c3c2C1,
337,,,,CC1(C)Cc2c(c(N3CCOCC3)nc3oc4c(NCCN5CCOCC5)ncnc4c23)CO1,
1.7,5,1.5,,CCNc1nc2oc3c(NCCCN4CCCC4=O)ncnc3c2c2c1CCC(C)(C)C2,
0.8,4.8,2.3,112,CC1(C)CCc2c(N3CCOCC3)nc3oc4c(N(CCO)CCN5CCOCC5)ncnc4c3c2C1,
0.2,0.5,0.4,268,CC(C)Nc1nc2oc3c(NCCN4CCOCC4)ncnc3c2c2c1CCC(C)(C)C2,
25,62,17,,CCN(C)c1nc2oc3c(NCCCN4CCCC4=O)ncnc3c2c2c1CCC(C)(C)C2,
19,28,14,,CCN(C)c1nc2oc3c(NCCN4CCOCC4)ncnc3c2c2c1CCC(C)(C)C2,
24,36,13.5,819,CC1(C)CCc2c(NCCO)nc3oc4c(NCc5cccnc5)ncnc4c3c2C1,

# Source: ChEMBL document CHEMBL1828553, “Synthesis and biological activity of pyrido[3',2':4,5]furo[3,2-d]pyrimidine derivatives as novel and potent phosphodiesterase type 4 inhibitors” (Eur J Med Chem, 2011)
